Reference: ChEMBL document CHEMBL3351820, “Development of novel membrane active lipidated peptidomimetics active against drug resistant clinical isolates” (Bioorg Med Chem, 2014)
Values after ≈ are worked out from the molar mass of the structure shown. Active and inactive are the calls of the source. The calls are words filed in the database; no cut-off is given here. Where a SMILES comes first, the peptide text is derived from it. [ ]: non-standard residue; d: D form. The star is where a group is joined. Stearoyl = CCCCCCCCCCCCCCCCCC(=O)*; Myristoyl = CCCCCCCCCCCCCC(=O)*; 3Abz = Nc1cccc(C(=O)O)c1; Orn = NCCC[CH](N)C(=O)O

Legend:
[1] = Therapeutic index, ratio of HC50 for human RBCs to MIC for Staphylococcus aureus MTCC 3160; conditions: red blood cells (RBCs), read-out: TI
[2] = Membrane permeabilization activity assessed as release of calcein from PC/PE/PI/ergosterol liposomes at 4 ug/ml after 5 mins by spectrofluorimetry; format: ADME
Outline: (§1)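 Calcein-loaded LUVs, PE/PG (bacterial mimic) or PC/PE/PI/ergosterol (fungal mimic), exposed to 1-20 μg/mL for 5 min before fluorescence reading. Triton X-100 in Tris-HCl/NaCl/EDTA buffer sets 100% leakage; % leakage = 100(F−F0)/(Ft−F0). Run in triplicate, two independent experiments, mean ± SD.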

Staphylococcus aureus [3] = experiment: Antibacterial activity against Staphylococcus aureus MTCC 3160 after 18 hrs by micro dilution broth assay; format: functional; conditions: MTCC 3160, 18 h
Outline: (§2)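 Broth microdilution (modified CLSI): mid-log inoculum at 10^5 CFU/mL in Mueller-Hinton broth; serial 2-fold dilutions of sample in 0.001% acetic acid with 0.2% BSA added. Incubated overnight at 37 °C with agitation; A600 read at 18 h. Drug-free culture and uninoculated broth as controls; triplicate.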

Escherichia coli [4] = experiment: Growth inhibition of Escherichia coli MTCC 0723 at 2 times MIC by time-kill assay; format: functional, organism-based
Outline: (§3)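 Time-kill: mid-log cells (2×10^5 CFU/mL) in MHB, untreated or exposed at 1, 2, 4 and 8×MIC at 37 °C. Aliquots taken at 0, 15, 30, 60, 120 and 240 min, serially 10-fold diluted, plated on Mueller-Hinton agar for 18 h at 37 °C. Log CFU/mL plotted against time versus untreated control; two independent experiments in triplicate.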

[5] = Therapeutic index, ratio of HC50 for human RBCs to MIC for Escherichia coli MTCC 0723; conditions: red blood cells (RBCs), read-out: TI
Staphylococcus aureus [6] = experiment: Bactericidal activity against Staphylococcus aureus MTCC 3160 at 4 to 8 times MIC by time-kill assay; format: functional, organism-based; outline: as §3
Staphylococcus aureus [7] = experiment: Antibacterial activity against methicillin-resistant Staphylococcus aureus PGI/ DML03149 clinical isolate after 16 days by serial passage resistance development assay; format: functional, organism-based
Outline: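 MRSA clinical isolate serially passaged for 16 days. Each day MICs were set up in microtiter wells over doubling-dilution concentrations, 18 h incubation. Cells from triplicate wells at the concentration still permitting visible growth were diluted to about 2×10^5 CFU/mL to seed the next exposure. MIC was tracked across passages.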

Bacillus subtilis = experiment: Antibacterial activity against Bacillus subtilis MTCC 2763 after 18 hrs by micro dilution broth assay; format: functional; conditions: MTCC 2763, 18 h; outline: as §2
Escherichia coli [8] = experiment: Membrane disruption effect in Escherichia coli MTCC 0723 assessed as surface blebs and aggregation at 4 times MIC by scanning electron microscopy; format: functional, organism-based
Outline: (§4)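 SEM: E. coli and S. aureus at 1×10^6 CFU/mL in 10 mM PBS pH 7.4 with 100 mM NaCl, exposed at 4×MIC at 37 °C. […] After 30 min, cells fixed in 4% glutaraldehyde/0.2 M cacodylate for 3 h at 4 °C, ethanol-dehydrated, HMDS-dried, gold-coated (~20 nm).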

Aspergillus fumigatus [9] = experiment: Antifungal activity against Aspergillus fumigatus ATCC 42203 after 24 hrs by M27-A method; format: functional; conditions: ATCC 42203, 24 h
Outline: (§5)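 Fungi at 2.5×10^3 cfu/mL in RPMI 1640 (L-glutamine, no glucose or NaHCO3, buffered pH 7.0 with 0.165 M MOPS), mixed 1:1 with serial 2-fold aqueous dilutions. Incubated at 37 °C with shaking, 24 h for Aspergillus, 48-72 h for Candida and Cryptococcus; A600 read. MIC taken as lowest concentration with no growth.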

Candida albicans [10] = experiment: Antifungal activity against Candida albicans ATCC 24433 after 48 to 72 hrs by M27-A method; format: functional; outline: as §5
[11] = Membrane permeabilization activity assessed as release of calcein from PE/PG liposomes at 4 ug/ml after 5 mins by spectrofluorimetry; format: ADME; outline: as §1
Escherichia coli [12] = experiment: Antibacterial activity against imipenem-resistant Escherichia coli PGI/ DML02292 clinical isolate after 18 hrs by micro dilution broth assay; format: functional; conditions: PGI/ DML02292, 18 h
Staphylococcus aureus [13] = experiment: Antibacterial activity against methicillin-resistant Staphylococcus aureus PGI/ DML03149 clinical isolate after 18 hrs by micro dilution broth assay; format: functional; conditions: PGI/ DML03149, 18 h
Escherichia coli [14] = experiment: Bactericidal activity against Escherichia coli MTCC 0723 at 4 to 8 times MIC by time-kill assay; format: functional, organism-based; outline: as §3
[15] = Membrane permeabilization activity assessed as release of calcein from PE/PG liposomes at 20 ug/ml after 5 mins by spectrofluorimetry; format: ADME; outline: as §1
Pseudomonas aeruginosa = experiment: Antibacterial activity against Pseudomonas aeruginosa MTCC 2295 after 18 hrs by micro dilution broth assay; format: functional; conditions: MTCC 2295, 18 h; outline: as §2
Escherichia coli [16] = experiment: Antibacterial activity against Escherichia coli MTCC 0723 after 18 hrs by micro dilution broth assay; format: functional; conditions: MTCC 0723, 18 h; outline: as §2
Escherichia coli [17] = experiment: Bactericidal activity against Escherichia coli MTCC 0723 assessed as log reduction in bacterial growth at 4 to 8 times MIC up to 30 mins by time-kill assay relative to control; format: functional; outline: as §3
Staphylococcus aureus [18] = experiment: Membrane disruption effect in Staphylococcus aureus MTCC 3160 assessed as surface blebs and aggregation at 4 times MIC by scanning electron microscopy; format: functional, organism-based; outline: as §4
Escherichia coli [19] = experiment: Binding affinity to Escherichia coli plasmid DNA at 12 ug/ml after 1 hr by gel retardation assay
Outline: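 Gel retardation: 100 ng plasmid DNA from E. coli PGI/DML02292 mixed with varying peptide amounts in binding buffer (10 mM Tris-HCl pH 8.0, 5% glycerol, 1 mM EDTA, 1 mM DTT, 20 mM KCl, 50 μg/mL BSA). Held 1 h at room temperature, then run on 1% agarose in 0.5× TBE. Polymyxin B as standard.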

Aspergillus fumigatus [20] = experiment: Antifungal activity against fluconazole-resistant Aspergillus fumigatus IGMC/LM1/0336 after 24 hrs by M27-A method; format: functional; conditions: IGMC/LM1/0336, 24 h
Outline: (§6)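 Fungi at 2.5×10^3 cfu/mL in RPMI 1640 (L-glutamine, no glucose or NaHCO3, pH 7.0 with 0.165 M MOPS). Mixed 1:1 with serial 2-fold dilutions in water, incubated at 37 °C with shaking, 24 h for A. fumigatus and 48–72 h for C. albicans. Growth read by absorbance at 600 nm. MIC taken as the lowest concentration with no growth.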

[21] = Stability in human plasma after 4 days by analytical RP-HPLC; format: ADME, cell-free; conditions: read-out: Stability
Outline: (§7)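 Heparinized fresh human plasma (1 mL) plus 50 μL of a […] aqueous stock, incubated at 37 °C. At intervals, 100 μL aliquots precipitated with 200 μL 95% ethanol, held 15 min at 4 °C, spun at 18,000 g for 2 min. Supernatant analysed by C18 RP-HPLC.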

[22] = Proteolytic stability assessed as alpha-chymotrypsin (unknown origin)-mediated degradation after 4 days by analytical RP-HPLC; format: ADME, Homo sapiens; conditions: 96 h
Outline: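 Peptide (1 mg/mL sample solution) and enzyme solution (1 mg per 50 mL) in 0.1 M NH4HCO3 pH 8.2, combined with buffer and incubated at 37 °C. Aliquots taken over time, quenched with 10% formic acid. Remaining peptide quantified by C18 RP-HPLC with a water/acetonitrile gradient (0.05% TFA); enzyme-free control run alongside.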

Plasma = experiment: Stability in human plasma after 24 hrs by analytical RP-HPLC; format: ADME, cell-free; outline: as §7
Staphylococcus aureus [23] = experiment: Growth inhibition of Staphylococcus aureus MTCC 3160 at 2 times MIC by time-kill assay; format: functional, organism-based; outline: as §3
Cryptococcus neoformans = experiment: Antifungal activity against Cryptococcus neoformans ATCC 2344 after 48 to 72 hrs by M27-A method; format: functional; outline: as §5
[24] = Hemolytic activity in human RBCs; format: ADME, cell-based, Erythrocyte; conditions: red blood cells (RBCs)
Outline: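 Washed fresh human erythrocytes, 4% (v/v) in PBS (35 mM phosphate, 150 mM NaCl, pH 7.2), mixed 1:1 with 2-fold dilutions in PBS. Incubated 1 h at 37 °C without agitation, then centrifuged at 1000 g for 5 min. Supernatant hemoglobin read at 440 nm; % hemolysis = 100(A−A0)/(At−A0).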

[25] = Membrane permeabilization activity assessed as release of calcein from PC/PE/PI/ergosterol liposomes at 20 ug/ml after 5 mins by spectrofluorimetry; format: ADME; outline: as §1
Staphylococcus aureus [26] = experiment: Bactericidal activity against Staphylococcus aureus MTCC 3160 assessed as log reduction in bacterial growth at 4 to 8 times MIC up to 30 mins by time-kill assay relative to control; format: functional; outline: as §3
Aspergillus niger = experiment: Antifungal activity against Aspergillus niger ATCC 64028 after 24 hrs by M27-A method; format: functional; conditions: ATCC 64028, 24 h; outline: as §5
Candida albicans [27] = experiment: Antifungal activity against fluconazole-resistant Candida albicans PGI/ DML0109 clinical isolate after 48 to 72 hrs by M27-A method; format: functional; outline: as §6
Aspergillus fumigatus [28] = experiment: Membrane disruption effect in Aspergillus fumigatus ATCC 42203 assessed as surface blebs and aggregation at 4 times MIC by scanning electron microscopy; format: functional, organism-based

| SMILES | selectivity ratio [1] | Activity [2] [%] | MIC (Staphylococcus aureus [3]) [µg/mL] | selectivity ratio [5] | MIC (Bacillus subtilis) [µg/mL] | MIC (Aspergillus fumigatus [9]) [µg/mL] | MIC (Candida albicans [10]) [µg/mL] | Activity [11] [%] | MIC (Escherichia coli [12]) [µg/mL] | MIC (Staphylococcus aureus [13]) [µg/mL] | Activity [15] [%] | MIC (Pseudomonas aeruginosa) [µg/mL] | MIC (Escherichia coli [16]) [µg/mL] | MIC (Aspergillus fumigatus [20]) [µg/mL] | MIC (Cryptococcus neoformans) [µg/mL] | HC50 [24] [µg/mL] | Activity [25] [%] | MIC (Aspergillus niger) [µg/mL] | MIC (Candida albicans [27]) [µg/mL] | further results |
| --- | --- | --- | --- | --- | --- | --- | --- | --- | --- | --- | --- | --- | --- | --- | --- | --- | --- | --- | --- | --- |
| CCCCCCCCCCCCCC(=O)Nc1cccc(C(=O)NC(CCCN)C(=O)NC(CCCN)C(=O)NC(CCCN)C(=O)NC(CCCN)C(N)=O)c1 (configuration not stated) ({Myristoyl-3Abz}-[Orn][Orn][Orn][Orn]-NH2; configuration not given here) | 333 | 29 | 1.5 (≈ 1.87 µM) | 400 | 10 (≈ 12.5 µM) | 2.25 (≈ 2.8 µM) | 3.1 (≈ 3.86 µM) | 58 | 3.1 (≈ 3.86 µM) | 2 (≈ 2.49 µM) | 93 | 2 (≈ 2.49 µM) | 1.25 (≈ 1.56 µM) | 4 (≈ 4.98 µM) | 6.25 (≈ 7.78 µM) | 500 | 77 | 3 (≈ 3.74 µM) | 4 (≈ 4.98 µM) | growth inhibition (GI) (Escherichia coli [4]): Active; Activity (Staphylococcus aureus [6]): Active; Activity (Staphylococcus aureus [7]): Active; Activity (Escherichia coli [8]): Active; Activity (Escherichia coli [14]): Active; FC (Escherichia coli [17]): 5; Activity (Staphylococcus aureus [18]): Active; Activity (Escherichia coli [19]): inactive; remaining at 96 h [21]: 76%; Stability [22]: Stable; Stability (Plasma): Stable; growth inhibition (GI) (Staphylococcus aureus [23]): Active; FC (Staphylococcus aureus [26]): 5 |
| CCCCCCCCCCCCCCCCCC(=O)Nc1cccc(C(=O)NC(CCCN)C(=O)NC(CCCN)C(=O)NC(CCCN)C(=O)NC(CCCN)C(N)=O)c1 (configuration not stated) ({Stearoyl-3Abz}-[Orn][Orn][Orn][Orn]-NH2; configuration not given here) | 20 | 57 | 10 (≈ 11.6 µM) | 57.1 | 12.5 (≈ 14.5 µM) | 1.5 (≈ 1.75 µM) | 1.5 (≈ 1.75 µM) | 44 | 5 (≈ 5.82 µM) | 10.5 (≈ 12.2 µM) | 84 | 6.25 (≈ 7.27 µM) | 3.5 (≈ 4.07 µM) | 2 (≈ 2.33 µM) | 5.5 (≈ 6.4 µM) | 200 | 89 | 1.5 (≈ 1.75 µM) | 2 (≈ 2.33 µM) | Activity (Aspergillus fumigatus [28]): Active |
